Measured values published in ChEMBL document CHEMBL2321865 (J Med Chem, 2013).
Calls of active or inactive are those of the source.

Key:
[1] = system: Mus musculus; experiment: Antinociceptive activity in CD1 mouse assessed as paw licking and jumping latency at 3000 nmol, iv measured after 15 to 60 mins by hot plate test relative to vehicle-treated control; type: functional
How it was run: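 Male CD-1 mice, 25-30 g, lightly isoflurane-anaesthetised, dosed into the tail vein at 5 mL/kg. Hot plate at 55.0 °C; latency to paw lick or jump, cut-off 60 s. Baseline is the mean of three readings 15 min apart; readings to 180 min. %MPE = (post-drug − baseline)/(cut-off − baseline)×100. Mean ± S.E.M.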

[2] = system: Mus musculus; experiment: Antinociceptive activity in CD1 mouse assessed as paw licking and jumping latency at 0.6 nmol, icv measured after 15 to 30 mins by hot plate test; type: functional, organism-based
How it was run: (§1)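 Male CD-1 mice, 25-30 g, lightly isoflurane-anaesthetised; i.c.v. injection 2 mm caudal, 2 mm lateral to bregma, 3 mm deep, 5 µL. Hot plate held at 55.0 °C; latency to paw lick or jump, cut-off 60 s. Baseline is the mean of three readings 15 min apart. Latencies taken at 15-120 min after dosing and expressed as %MPE.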

[3] = system: Mus musculus; experiment: Antinociceptive activity in CD1 mouse assessed as tail withdrawal latency at 3000 nmol, iv measured after 15 to 60 mins by tail flick test relative to vehicle-treated control; type: functional
How it was run: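 Male CD-1 mice, lightly isoflurane-anaesthetised, given tail-vein injection at 5 mL/kg. Tail-flick latency to radiant heat focused 3-4 cm from the tail tip, cut-off 15 s. Baseline is the mean of three readings; readings at 15-180 min; expressed as %MPE. Mean ± S.E.M.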

[4] = system: Mus musculus; experiment: Antinociceptive activity in CD1 mouse assessed as tail withdrawal latency at 0.6 nmol, icv measured after 15 to 30 mins by tail flick test; type: functional, organism-based
How it was run: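 Male CD-1 mice given i.c.v. injection (5 µL; 2 mm caudal, 2 mm lateral to bregma, 3 mm deep) under light isoflurane. Radiant heat focused 3-4 cm from the tail tip; withdrawal latency recorded, cut-off 15 s. Baseline is the mean of three readings 15 min apart; readings at 15-120 min; %MPE.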

[5] = system: Mus musculus; experiment: Antinociceptive activity in CD1 mouse assessed as paw licking and jumping latency at 0.6 nmol, icv measured after 30 to 45 mins by hot plate test relative to vehicle-treated control; type: functional; how it was run: as §1
[6] = molecular target: Delta-type opioid receptor (Mus musculus, UniProt P32300); experiment: Inhibition of DOR in ICR mouse vas deferens assessed as inhibition of electrically-stimulated muscle contraction after 3 mins; parameters: species or system Muscle tissue
Delta-type opioid receptor (Mus musculus, UniProt P32300), sequence (P32300 whole entry): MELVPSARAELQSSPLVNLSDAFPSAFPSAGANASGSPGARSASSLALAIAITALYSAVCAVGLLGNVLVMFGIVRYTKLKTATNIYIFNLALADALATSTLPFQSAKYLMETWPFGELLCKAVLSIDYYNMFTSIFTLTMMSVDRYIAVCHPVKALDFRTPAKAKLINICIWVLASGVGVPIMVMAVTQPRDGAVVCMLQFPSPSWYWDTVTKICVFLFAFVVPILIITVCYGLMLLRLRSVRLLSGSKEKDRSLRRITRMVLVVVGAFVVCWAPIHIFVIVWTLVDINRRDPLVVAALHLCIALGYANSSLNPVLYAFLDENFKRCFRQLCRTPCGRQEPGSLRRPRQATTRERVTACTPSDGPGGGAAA
How it was run: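 Vas deferens from male ICR mice, 25-30 g, in Mg-free Krebs at 37 °C under 95% O₂/5% CO₂. Transmural stimulation at 0.1 Hz, 2.0 ms pulses, supramaximal voltage. Cumulative curves over five to seven concentrations; inhibition read 3 min after each addition. IC₅₀ from a Hill fit, at least four assays.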

[7] = molecular target: Delta-type opioid receptor (Rattus norvegicus, UniProt P33533); experiment: Displacement of [3H]Deltorphin from DOR in Sprague-Dawley rat brain membrane after 180 mins by scintillation counting analysis; type: cell membranes
Delta-type opioid receptor (Rattus norvegicus, UniProt P33533), sequence (P33533 whole entry): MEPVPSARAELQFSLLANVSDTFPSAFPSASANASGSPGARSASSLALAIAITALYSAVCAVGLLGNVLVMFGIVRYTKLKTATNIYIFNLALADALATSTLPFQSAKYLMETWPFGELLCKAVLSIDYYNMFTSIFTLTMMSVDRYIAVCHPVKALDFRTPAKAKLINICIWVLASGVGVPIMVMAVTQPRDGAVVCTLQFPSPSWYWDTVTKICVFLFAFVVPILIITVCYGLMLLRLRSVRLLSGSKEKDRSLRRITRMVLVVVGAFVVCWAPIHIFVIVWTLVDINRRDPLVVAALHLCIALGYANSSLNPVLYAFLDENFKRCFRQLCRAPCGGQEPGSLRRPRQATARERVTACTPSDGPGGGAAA
How it was run: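 Whole brain homogenate from male Sprague-Dawley rats, pre-incubated 30 min at 25 °C to remove endogenous opioids. Six to seven test concentrations; rapid filtration; nonlinear least-squares fit; at least two assays, each in duplicate.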

[8] = molecular target: Mu-type opioid receptor (Cavia porcellus, UniProt P97266); experiment: Inhibition of MOR in Hartley guinea pig ileum longitudinal muscle myenteric plexus assessed as inhibition of electrically-stimulated muscle contraction after 3 mins; type: tissue-based
Mu-type opioid receptor, sequence (P97266 whole entry): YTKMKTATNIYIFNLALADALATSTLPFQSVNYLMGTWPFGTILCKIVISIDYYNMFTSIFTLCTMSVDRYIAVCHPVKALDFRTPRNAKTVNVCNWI
How it was run: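 Longitudinal muscle-myenteric plexus strips from male Hartley guinea pigs (150-400 g) in oxygenated Krebs at 37 °C. Stimulated at 0.1 Hz, 0.4 ms pulses, supramaximal voltage. […] IC₅₀ by Hill fit, at least four assays.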

SMILES	Activity [1]	Activity [2]	Activity [3]	Activity [4]	MPE [5]	IC50 [6]	Ki [7]	IC50 [8]
C[C@@H](NC(=O)[C@@H](N)Cc1ccc(O)cc1)C(=O)NCC(=O)N[C@@H](Cc1ccccc1)C(=O)NNC(=O)[C@H](Cc1ccccc1)NC(=O)CNC(=O)[C@@H](C)NC(=O)[C@@H](N)Cc1ccc(O)cc1 [BIPHALIN]	Active	Active	Active	Active	100%	–	–	–
C[C@@H](NC(=O)C[C@@H](N)Cc1ccc(O)cc1)C(=O)NCC(=O)N[C@@H](Cc1ccccc1)C(=O)N[C@H](CC(=O)N[C@H](C)C(=O)NCC(=O)N[C@@H](Cc1ccccc1)C(N)=O)Cc1ccc(O)cc1	–	–	–	–	–	710 nM	480 nM	670 nM
